Experimental findings from ChEMBL document CHEMBL1137353, “6-(4-chlorophenyl)-3-substituted-thieno[3,2-d]pyrimidin-4(3H)-one-based melanin-concentrating hormone receptor 1 antagonist” (J Med Chem, 2006) are described below.

Data set [1] addresses Melanin-concentrating hormone receptor 1 (Homo sapiens, UniProt Q99705). As to the kind of experiment: Antagonist activity against human MCH1 receptor stably-expressed in CHO cells by Gal4/Elk1-Luc reporter assay. It counts as functional, cell-based. The method in brief:
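Human MCHR1 antagonism read out in CHO cells carrying a Gal4/Elk1 luciferase reporter. IC50 values are averages of 2-3 experiments.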

A short description of data set [2]: Volume of distribution in rat at 3 mg/kg, iv and 10 mg/kg, po. The class given is ADME, organism-based. Particulars: in vivo, read-out: Vss. The procedure, abridged:
(§1)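 Rat PK. Dosed in 20% DMSO/21% Solutol in 10 mM MSA (final concentration), n = 2. IV dose 3 mg/kg, PO dose 10 mg/kg. Plasma drug levels measured by LC-MS/MS. Half-life taken from the IV dosing.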

Data set [3] in a line: Total clearance in rat at 3 mg/kg, iv and 10 mg/kg, po. It counts as ADME, organism-based. Particulars: in vivo. The procedure, abridged: as §1
Data set [4] is described as follows: Oral bioavailability in rat at 3 mg/kg, iv and 10 mg/kg, po. The class given is ADME, organism-based. Conditions: in vivo. The procedure, abridged:
as §1

The nature of data set [5]: Half life in rat at 3 mg/kg, iv. The class given is ADME, organism-based. The arrangement: dose 3 mg/kg, route intravenous. Particulars: in vivo. The procedure, abridged: as §1
Data set [6] in a line: Dissociation constant, pKa of the compound. It counts as physicochemical.
Data set [7] relates to Mus musculus. As to the kind of experiment: Reduction in body weight of DIO AKR/J mouse relative to control at 10 mg/kg/day, po after 21 days. The arrangement: scale not given: the % may be the effect or the level left. The class given is functional. The procedure, abridged:
(§2)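 Diet-induced obese AKR/J mice on a high-fat diet (58% kcal fat). Oral dosing once daily for 21 days. Weight change expressed as percentage of pretreatment body weight for each group. Vehicle group and rimonabant (CB1 inverse agonist) used as controls. Mean ± SEM.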

The subject of data set [8] is Mus musculus. As to the kind of experiment: Reduction in body weight of DIO AKR/J mouse relative to control at 3 mg/kg/day, po after 21 days. Further details: scale not given: the % may be the effect or the level left. It counts as functional. The procedure, abridged:
as §2

The subject of data set [9] is Mus musculus. Put plainly: Reduction in body weight of DIO AKR/J mouse relative to control at 1 mg/kg/day, po after 21 days. The class given is functional. The arrangement: scale not given: the % may be the effect or the level left. The procedure, abridged: as §2

Chain of Melanin-concentrating hormone receptor 1 (Q99705 whole entry, the tested form may be a part): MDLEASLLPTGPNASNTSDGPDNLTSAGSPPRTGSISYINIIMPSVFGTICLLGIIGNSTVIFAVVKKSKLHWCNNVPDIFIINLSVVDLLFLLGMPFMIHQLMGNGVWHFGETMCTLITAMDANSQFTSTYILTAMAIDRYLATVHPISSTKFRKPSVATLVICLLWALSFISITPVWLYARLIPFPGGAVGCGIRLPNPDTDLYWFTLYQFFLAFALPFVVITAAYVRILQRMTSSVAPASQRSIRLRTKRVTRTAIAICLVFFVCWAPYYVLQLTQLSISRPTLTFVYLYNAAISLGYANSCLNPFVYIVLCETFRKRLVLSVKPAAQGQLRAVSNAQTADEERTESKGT

Compound `O=c1c2sc(-c3ccc(Cl)cc3)cc2ncn1-c1ccc2cc(CO)ccc2c1` showed an IC50 in [1] of 31.6 nM.

`O=c1c2sc(-c3ccc(Cl)cc3)cc2ncn1-c1ccc2c(c1)CCC(CN1CCCC1)=C2`: in data set [2], the Vd worked out at 15.7 L/kg. In data set [3], this compound showed a clearance of 21.2 mL/min/kg. Moreover, in data set [1], 0.87 nM corresponded to half-maximal inhibition (IC50). In addition, in [4], the bioavailability amounted to 57%. The compound also had a half-life in [5] of 11 h.

`CN(C)CC1=Cc2ccc(-n3cnc4cc(-c5ccc(Cl)cc5)sc4c3=O)cc2CC1`: the Vd in [2] was 16 L/kg. In data set [3], this compound returned a clearance of 80 mL/min/kg. This compound came in with an IC50 in data set [1] of 2.7 nM. The compound also showed a bioavailability in data set [4] of 67%. In data set [5], the half-life was 3 h.

Take `O=C(c1ccc2cc(-n3cnc4cc(-c5ccc(Cl)cc5)sc4c3=O)ccc2c1)N1CCCC1`: in [1], the IC50 was > 10000 nM.

With `O=c1c2sc(-c3ccc(Cl)cc3)cc2ncn1-c1ccc2ccccc2c1`, the IC50 in [1] was > 10000 nM.

Regarding `O=c1c2sc(-c3ccc(Cl)cc3)cc2ncn1-c1ccc2sc(CN3CCCCC3)cc2c1`, the pKa in [6] worked out at 8.29. The IC50 in [1] amounted to 2 nM.

Turning to `O=c1c2sc(-c3ccc(Cl)cc3)cc2ncn1-c1ccc2sc(CN3CCC(c4ccccc4)CC3)cc2c1`, in data set [2], the Vd is 0.6 L/kg. For the same compound, the clearance in data set [3] is 2.9 mL/min/kg. In data set [6], this compound returned a pKa of 7.91. Besides, the IC50 in data set [1] is 5.7 nM. The bioavailability in data set [4] was 27.9%. In data set [5], the half-life is 5.9 h.

With `COC[C@H]1CCCN1Cc1cc2cc(-n3cnc4cc(-c5ccc(Cl)cc5)sc4c3=O)ccc2o1`, in data set [1], inhibition was half-maximal at 9.5 nM (IC50).

The compound `O=c1c2sc(-c3ccc(Cl)cc3)cc2ncn1-c1ccc2sc(CN3CCN(c4ccccc4)CC3)cc2c1` yielded an IC50 in [1] of 29 nM.

`O=c1c2sc(-c3ccc(Cl)cc3)cc2ncn1-c1ccc2c(c1)CCC(CN1CCCC1)C2` (stereo not given): the midpoint of inhibition in [1], the IC50, lay at 1.3 nM.

Regarding `COC[C@H]1CCCN1Cc1cc2cc(-n3cnc4cc(-c5ccc(Cl)cc5)sc4c3=O)ccc2n1C`, the IC50 in data set [1] is 1.4 nM.

With `Cn1c(CN2CCCC2)cc2cc(-n3cnc4cc(-c5ccc(Cl)cc5)sc4c3=O)ccc21`, in [1], the IC50 is 1.1 nM.

The compound `O=C(NCCCN1CCCC1)c1ccc2cc(-n3cnc4cc(-c5ccc(Cl)cc5)sc4c3=O)ccc2c1` had an IC50 in data set [1] of 1410 nM.

`O=C(NCCN1CCCC1)c1ccc2cc(-n3cnc4cc(-c5ccc(Cl)cc5)sc4c3=O)ccc2c1` registered an IC50 in data set [1] of 5 nM.

In turn, `O=c1c2sc(-c3ccc(Cl)cc3)cc2ncn1-c1ccc2sc(CN3CCOCC3)cc2c1` yielded an IC50 in [1] of 38 nM.

For `O=c1c2sc(-c3ccc(Cl)cc3)cc2ncn1-c1ccc2sc(CN3CC[C@@H](O)C3)cc2c1`, the Vd in data set [2] stood at 3.6 L/kg. This compound gave a clearance in [3] of 30.8 mL/min/kg. Further, the IC50 in data set [1] came to 2.5 nM. Further, in data set [4], the bioavailability is 36.1%. This compound had a half-life in data set [5] of 2.1 h.

As for `O=c1c2sc(-c3ccc(Cl)cc3)cc2ncn1-c1ccc2c(c1)CCC(CN1CCCCC1)=C2`, in data set [1], the IC50 came out at 0.75 nM.

In data set [1], `O=c1c2sc(-c3ccc(Cl)cc3)cc2ncn1-c1ccc2cc(CN3CCCCC3)ccc2c1` returned an IC50 of 0.39 nM.

Regarding `O=c1c2sc(-c3ccc(Cl)cc3)cc2ncn1-c1ccc2oc(CN3CCCC3)cc2c1`, in data set [2], the Vd is 8.5 L/kg. This compound returned a clearance in data set [3] of 115 mL/min/kg. In addition, the midpoint of inhibition in [1], the IC50, lay at 1.1 nM. Also, the bioavailability in [4] worked out at 21%. In [5], the half-life is 1.6 h.

As to `O=C(O)c1ccc2cc(-n3cnc4cc(-c5ccc(Cl)cc5)sc4c3=O)ccc2c1`, the IC50 in data set [1] is > 10000 nM.

In the case of `Cc1c(C(=O)NN2CCCCC2)nn(-c2ccc(Cl)cc2Cl)c1-c1ccc(Cl)cc1` [RIMONABANT], in the data set on Mus musculus [7], the Activity is recorded as 8.4%.

For `CN(C)Cc1cc2cc(-n3cnc4cc(-c5ccc(Cl)cc5)sc4c3=O)ccc2s1`, the IC50 in data set [1] stood at 1.3 nM.

As for `CN1CCN(Cc2cc3cc(-n4cnc5cc(-c6ccc(Cl)cc6)sc5c4=O)ccc3s2)CC1`, the Vd in data set [2] stood at 20.4 L/kg. In addition, in [3], the clearance was found to be 39 mL/min/kg. In addition, it took 5.7 nM to reach half-maximal inhibition in data set [1] (IC50). The figures for the Activity with Mus musculus [7], in the data set on Mus musculus [8] and with Mus musculus [9] were 11.8%, 3.2% and 1.1%, respectively. In data set [4], the bioavailability came to 66%. The half-life in data set [5] was 9.1 h.

Compound `O=c1c2sc(-c3ccc(Cl)cc3)cc2ncn1-c1ccc2sc(CN3CCCC3)cc2c1` gave an IC50 in [1] of 0.91 nM.

The compound `CN(C)CC1CCc2cc(-n3cnc4cc(-c5ccc(Cl)cc5)sc4c3=O)ccc2C1` (stereo not given) displayed an IC50 in data set [1] of 1.1 nM.

In turn, `O=c1c2sc(-c3ccc(Cl)cc3)cc2ncn1-c1ccc2c(c1)CCC(CN1CCCCC1)C2` (stereo not given) showed an IC50 in data set [1] of 3.1 nM.

For orientation: IC50 means the concentration at which inhibition is half-maximal. What is called bioavailability is dose-corrected exposure relative to a reference, in per cent. In general, half-life refers to the time in which the quantity being followed falls by half. What is called pKa is the pH at which an ionisable group is half protonated.
